{"data": "Measurements gathered from unrelated publications", "target": "NUAK family SNF1-like kinase 1 (NUAK1, Homo sapiens, UniProt O60285)", "effect on": "enzyme activity", "mode": "inhibitor", "Sequence (O60285 1-661, as in one of the studies)": "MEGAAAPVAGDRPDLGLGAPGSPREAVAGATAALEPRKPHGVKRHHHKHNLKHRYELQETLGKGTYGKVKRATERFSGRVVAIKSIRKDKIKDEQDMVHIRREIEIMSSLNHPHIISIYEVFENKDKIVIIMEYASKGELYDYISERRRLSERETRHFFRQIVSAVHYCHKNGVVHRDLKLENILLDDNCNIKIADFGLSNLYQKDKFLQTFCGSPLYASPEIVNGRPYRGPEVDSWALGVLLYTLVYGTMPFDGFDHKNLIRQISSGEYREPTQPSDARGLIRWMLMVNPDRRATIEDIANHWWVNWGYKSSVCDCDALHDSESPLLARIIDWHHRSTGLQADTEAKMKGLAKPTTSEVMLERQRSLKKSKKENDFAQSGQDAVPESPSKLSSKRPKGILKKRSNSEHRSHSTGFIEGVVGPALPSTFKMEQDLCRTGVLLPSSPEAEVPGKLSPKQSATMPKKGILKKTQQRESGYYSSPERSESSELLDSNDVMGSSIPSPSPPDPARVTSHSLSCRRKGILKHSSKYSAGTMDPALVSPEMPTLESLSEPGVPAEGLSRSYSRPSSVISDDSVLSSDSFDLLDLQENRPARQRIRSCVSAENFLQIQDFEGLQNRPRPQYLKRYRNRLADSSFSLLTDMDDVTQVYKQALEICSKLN"}
{"Compound": "Cn1c(=O)n(-c2ccc(C(C)(C)C#N)cc2)c2c3cc(-c4cnc5ccccc5c4)ccc3ncc21", "tested at": "10 µM", "remaining activity [%]": 44}
{"Compound": "O=C(Nc1cnn(-c2csc(C(=O)NC3COC3)c2)c1)Nc1ccccc1Cl", "tested at": "5 µM", "remaining activity [%]": 97.9}
{"Compound": "Cc1nn(CC(F)(F)F)cc1Nc1nccc(NCCCNC(=O)C2CCC2)n1", "method": "radiometric", "tested at": "1 µM", "remaining activity [%]": 86}
{"Compound": "Cc1sc(C(=O)NC2COC2)cc1-n1cc(NC(=O)Nc2c(F)cccc2Cl)cn1", "tested at": "10 µM", "remaining activity [%]": 96.9}
{"Compound": "CC(C)(O)[C@H]1CC[C@H](Nc2ccc3ncc(-c4cccc(C(F)(F)F)c4)n3n2)CC1", "tested at": "1 µM", "remaining activity [%]": 72}
{"Compound": "COc1cc(Cl)c(C(=O)N[C@@H](CN[C@H]2CC[C@@H](N)CC2)Cc2ccc(C#N)cc2)cc1-c1ccc(CN[C@H](C)c2ccc(C)cc2)o1", "tested at": "1 µM", "remaining activity [%]": 92}
{"Compound": "CC(C)(C)c1nc2c(s1)c1nc(N)ncc1c1ccc(NS(=O)(=O)c3c(F)cccc3F)c(F)c12", "method": "radiometric", "tested at": "1 µM", "remaining activity [%]": 95}
{"Compound": "NS(=O)(=O)c1ccc(CNc2nc(Nc3cccc(CN4CCOCC4)c3)ncc2C2CC2)cc1", "method": "radiometric", "tested at": "1 µM", "remaining activity [%]": 83}
{"Compound": "Oc1cccc(-c2nc(N3CCOCC3)c3oc4ncccc4c3n2)c1", "tested at": "10 µM", "remaining activity [%]": 98}
{"Compound": "Cc1ccc(C(=O)Nc2ccc(CN3CCN(C)CC3)c(C(F)(F)F)c2)cc1C#Cc1cnc2cccnn12", "tested at": "23.5 nM", "remaining activity [%]": 85}
{"Compound": "O=C(Nc1cccc(Nc2ncc(Br)c(NCCc3cnc[nH]3)n2)c1)N1CCCC1", "method": "radiometric", "tested at": "1 µM", "remaining activity [%]": 1}
{"Compound": "CC(C)(C)c1nc(-c2cccc(NS(=O)(=O)c3c(F)cccc3F)c2F)c(-c2ccnc(N)n2)s1", "method": "radiometric", "tested at": "1 µM", "remaining activity [%]": 101}
{"Compound": "NS(=O)(=O)c1ccc(CNc2nc(Nc3cccc(NC(=O)N4CCCC4)c3)ncc2C2CC2)cc1", "method": "radiometric", "tested at": "1 µM", "remaining activity [%]": 89}
{"Compound": "Cc1cnc(NC2CCOCC2)nc1-n1cnc(C(=O)NC(CN)c2cc(F)cc(Cl)c2)c1 (stereo not drawn)", "method": "radiometric", "tested at": "1 µM", "remaining activity [%]": 67}
{"Compound": "COc1cc(Nc2cnc(C#N)c(O[C@H](C)CN(C)C)n2)ncc1-c1cnn(C)c1", "method": "radiometric", "tested at": "10 µM", "remaining activity [%]": 7}
